Assay type in all cases: functional
The subject of test [1] is Candida albicans. The test is described as follows: Antifungal activity against Candida albicans Y0109 after 24 hrs by micro-broth dilution method. As to conditions: Y0109, 24 h. The procedure, abridged: (§1)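 Broth microdilution per NCCLS on Candida albicans. Compounds were dissolved in DMSO, serially diluted in growth medium, inoculated and incubated at 35 °C. Growth was read at 24 h, and MIC80 was taken as the first well with about 80% growth reduction relative to the drug-free control. Values are the mean of three replicates.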
For orientation: Dilution methods test growth across graded concentrations, often in twofold steps.

In a further test the test system is Candida parapsilosis. Description: Antifungal activity against Candida parapsilosis by micro-broth dilution method. As to conditions: Lodderomyces parapsilosis. The procedure, abridged: (§2)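 MIC80 by broth microdilution in 96-well format following NCCLS. Compounds were dissolved in DMSO, serially diluted in growth medium, inoculated and incubated at 35 °C. The endpoint was the first well with about 80% growth reduction versus the drug-free well. Values are means of three replicate tests.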

The test system of the next test is Aspergillus fumigatus. The test is described as follows: Antifungal activity against Aspergillus fumigatus by micro-broth dilution method. The procedure, abridged:
as §2

A further test has as its system Cryptococcus neoformans. The test is described as follows: Antifungal activity against Cryptococcus neoformans after 72 hrs by micro-broth dilution method. The method, boiled down: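 Cryptococcus neoformans tested by NCCLS micro-broth dilution. Compounds were dissolved in DMSO, serially diluted in medium, inoculated and incubated at 35 °C. MIC80 was read at 72 h as the first well showing approximately 80% growth reduction compared with the drug-free well. Values are the mean of three replicate tests.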

The subject of test [2] is Candida albicans. The test is described as follows: Antifungal activity against Candida albicans SC5314 after 24 hrs by micro-broth dilution method. As to conditions: SC5314, 24 h. The method, boiled down: as §1
The test system of another test is Candida tropicalis. Description: Antifungal activity against Candida tropicalis by micro-broth dilution method. The method, boiled down: as §2
The next test has as its system Trichophyton rubrum. Description: Antifungal activity against Trichophyton rubrum by micro-broth dilution method. The method, boiled down:
as §2

The next test concerns Kluyveromyces marxianus. The test is described as follows: Antifungal activity against Candida kefyr by micro-broth dilution method. The procedure, abridged:
as §2

The structures appear in SMILES notation. Values after ≈ are worked out from the molar mass of the structure shown.

One may read the MIC as the lowest concentration found to suppress growth. A higher MIC goes with weaker potency. With `CC(C)N(Cc1cn(Cc2cccc([N+](=O)[O-])c2)nn1)CC(O)(Cn1cncn1)c1ccc(F)cc1F` (stereo not drawn), the MIC with Candida albicans [1] was 0.0625 µg/mL (≈ 0.122 µM); against Candida parapsilosis it was 2 µg/mL (≈ 3.9 µM); in the test with Aspergillus fumigatus, more than 64 µg/mL; in the test with Cryptococcus neoformans, 32 µg/mL (≈ 62.4 µM); in the test with Candida albicans [2] it was less than 0.125 µg/mL; against Candida tropicalis, 4 µg/mL (≈ 7.8 µM). For the same compound, the MIC in the test on Trichophyton rubrum is 1 µg/mL (≈ 1.95 µM); in the test on Kluyveromyces marxianus, 0.25 µg/mL (≈ 0.488 µM).
Consider `OC(CN(Cc1cn(Cc2cccc(Cl)c2)nn1)C1CC1)(Cn1cncn1)c1ccc(F)cc1F` (stereo not drawn), for which the MIC against Candida albicans [1] was 0.0156 µg/mL (≈ 0.0312 µM); in the test on Candida parapsilosis it was 8 µg/mL (≈ 16 µM); against Aspergillus fumigatus it was more than 64 µg/mL; in the test with Cryptococcus neoformans, 64 µg/mL (≈ 128 µM); in the test on Candida albicans [2], 1 µg/mL (≈ 2 µM); against Candida tropicalis, 4 µg/mL (≈ 8 µM). The MIC in the test on Trichophyton rubrum amounted to 4 µg/mL (≈ 8 µM); with Kluyveromyces marxianus it was 0.0156 µg/mL (≈ 0.0312 µM).
As for `N#Cc1ccc(Cn2cc(CN(CC(O)(Cn3cncn3)c3ccc(F)cc3F)C3CC3)nn2)cc1` (stereo not drawn), the MIC against Candida albicans [1] is 0.0625 µg/mL (≈ 0.127 µM); with Candida parapsilosis it was 4 µg/mL (≈ 8.15 µM); with Aspergillus fumigatus, more than 64 µg/mL; against Cryptococcus neoformans, 64 µg/mL (≈ 130 µM); with Candida albicans [2], 1 µg/mL (≈ 2.04 µM); against Candida tropicalis it was 4 µg/mL (≈ 8.15 µM). The values for the MIC against Trichophyton rubrum and in the test on Kluyveromyces marxianus were 4 µg/mL (≈ 8.15 µM) and 1 µg/mL (≈ 2.04 µM), respectively.
`OC(CN(Cc1cn(Cc2ccc(Cl)cc2)nn1)C1CC1)(Cn1cncn1)c1ccc(F)cc1F` (stereo not drawn): the minimum inhibitory concentration (MIC) against Candida albicans [1] is 0.25 µg/mL (≈ 0.5 µM); in the test on Candida parapsilosis, 2 µg/mL (≈ 4 µM); with Aspergillus fumigatus, more than 64 µg/mL; with Cryptococcus neoformans, 16 µg/mL (≈ 32 µM); in the test on Candida albicans [2], 0.25 µg/mL (≈ 0.5 µM); in the test on Candida tropicalis it was 0.5 µg/mL (≈ 1 µM). Moreover, the MIC in the test with Trichophyton rubrum amounted to 2 µg/mL (≈ 4 µM); against Kluyveromyces marxianus, 0.0156 µg/mL (≈ 0.0312 µM).
For `CCc1ccc(Cn2cc(CN(CC(O)(Cn3cncn3)c3ccc(F)cc3F)C3CC3)nn2)cc1` (stereo not drawn), the MIC was 0.25 µg/mL (≈ 0.507 µM) in the test on Candida albicans [1]; 4 µg/mL (≈ 8.1 µM) in the test with Candida parapsilosis; more than 64 µg/mL against Aspergillus fumigatus; 1 µg/mL (≈ 2.03 µM) against Cryptococcus neoformans; 4 µg/mL (≈ 8.1 µM) with Candida albicans [2]; 2 µg/mL (≈ 4.05 µM) with Candida tropicalis. The MIC turned out to be 2 µg/mL (≈ 4.05 µM) in the test on Trichophyton rubrum and 0.25 µg/mL (≈ 0.507 µM) in the test with Kluyveromyces marxianus.
As to `CC(C)N(Cc1cn(Cc2ccccc2C#N)nn1)CC(O)(Cn1cncn1)c1ccc(F)cc1F` (stereo not drawn), the MIC in the test with Candida albicans [1] was 0.0156 µg/mL (≈ 0.0317 µM); with Candida parapsilosis, 8 µg/mL (≈ 16.2 µM); against Aspergillus fumigatus, more than 64 µg/mL; in the test on Cryptococcus neoformans it was 64 µg/mL (≈ 130 µM); against Candida albicans [2], 0.25 µg/mL (≈ 0.508 µM); in the test with Candida tropicalis, 1 µg/mL (≈ 2.03 µM). The MIC against Trichophyton rubrum turned out to be 2 µg/mL (≈ 4.06 µM); with Kluyveromyces marxianus, 1 µg/mL (≈ 2.03 µM).
With `C[C@@H](c1ncncc1F)[C@](O)(Cn1cncn1)c1ccc(F)cc1F` [VORICONAZOLE], the MIC against Candida albicans [1] was less than 0.125 µg/mL; in the test with Candida parapsilosis, less than 0.125 µg/mL; in the test with Aspergillus fumigatus, less than 0.125 µg/mL; with Cryptococcus neoformans it was less than 0.125 µg/mL; against Candida albicans [2] it was 32 µg/mL (≈ 91.6 µM); against Candida tropicalis, less than 0.125 µg/mL. Also, the minimum inhibitory concentration (MIC) against Trichophyton rubrum was 0.25 µg/mL (≈ 0.716 µM); in the test on Kluyveromyces marxianus, 0.0039 µg/mL (≈ 0.0112 µM).
With `OC(CN(Cc1cn(C2CCCCC2)nn1)C1CC1)(Cn1cncn1)c1ccc(F)cc1F` (stereo not drawn), the MIC came out at 0.0625 µg/mL (≈ 0.137 µM) against Candida albicans [1]; 1 µg/mL (≈ 2.19 µM) against Candida parapsilosis; 32 µg/mL (≈ 69.9 µM) with Aspergillus fumigatus; 2 µg/mL (≈ 4.37 µM) against Cryptococcus neoformans; 4 µg/mL (≈ 8.74 µM) against Candida albicans [2]; 1 µg/mL (≈ 2.19 µM) with Candida tropicalis. The MIC amounted to 2 µg/mL (≈ 4.37 µM) in the test with Trichophyton rubrum and 0.25 µg/mL (≈ 0.546 µM) with Kluyveromyces marxianus.
For the compound `OC(CN(Cc1cn(Cc2ccccc2F)nn1)C1CC1)(Cn1cncn1)c1ccc(F)cc1F` (stereo not drawn), the MIC in the test with Candida albicans [1] is 0.0625 µg/mL (≈ 0.129 µM); in the test with Candida parapsilosis, 1 µg/mL (≈ 2.07 µM); in the test on Aspergillus fumigatus, more than 64 µg/mL; against Cryptococcus neoformans it was 8 µg/mL (≈ 16.5 µM); in the test with Candida albicans [2], 0.5 µg/mL (≈ 1.03 µM); with Candida tropicalis, 0.5 µg/mL (≈ 1.03 µM). Also, the minimal inhibitory concentration (MIC) is 0.25 µg/mL (≈ 0.517 µM) in the test on Trichophyton rubrum and 0.0156 µg/mL (≈ 0.0323 µM) with Kluyveromyces marxianus.
For the compound `CC(C)(C)c1ccc(Cn2cc(CN(CC(O)(Cn3cncn3)c3ccc(F)cc3F)C3CC3)nn2)cc1` (stereo not drawn), the MIC with Candida albicans [1] is less than 0.125 µg/mL; against Candida parapsilosis, 0.25 µg/mL (≈ 0.479 µM); in the test with Aspergillus fumigatus it was more than 64 µg/mL; against Cryptococcus neoformans it was 4 µg/mL (≈ 7.67 µM); against Candida albicans [2], 0.0625 µg/mL (≈ 0.12 µM); in the test on Candida tropicalis, 16 µg/mL (≈ 30.7 µM). Moreover, the MIC against Trichophyton rubrum was 4 µg/mL (≈ 7.67 µM); against Kluyveromyces marxianus, 1 µg/mL (≈ 1.92 µM).
Turning to `CC(C)N(Cc1cn(Cc2c(Cl)cccc2Cl)nn1)CC(O)(Cn1cncn1)c1ccc(F)cc1F` (stereo not drawn), the MIC is less than 0.125 µg/mL in the test on Candida albicans [1]; 0.0625 µg/mL (≈ 0.117 µM) in the test on Candida parapsilosis; more than 64 µg/mL in the test on Aspergillus fumigatus; 0.0625 µg/mL (≈ 0.117 µM) against Cryptococcus neoformans; 0.0039 µg/mL (≈ 0.00727 µM) in the test with Candida albicans [2]; 0.0156 µg/mL (≈ 0.0291 µM) against Candida tropicalis. In addition, the MIC in the test with Trichophyton rubrum and against Kluyveromyces marxianus was 0.0156 µg/mL (≈ 0.0291 µM) each time.

The values above are taken from ChEMBL document CHEMBL1250476, “Synthesis and antifungal evaluation of novel triazole derivatives as inhibitors of cytochrome P450 14alpha-demethylase” (2010).
